The source of these data is ChEMBL document CHEMBL1955823, “Imidazo[1,2-a]pyrazines as novel PI3K inhibitors” (Bioorg Med Chem Lett, 2012).

Assay [1] has as its target Serine/threonine-protein kinase mTOR (Homo sapiens, UniProt P42345). Description: Inhibition of mTOR. In a few lines: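 mTOR (FRAP1) kinase assay using GFP-4E-BP1 substrate and a Tb-labelled anti-phospho-4E-BP1 (Thr46) antibody in a TR-FRET format, under the manufacturer's conditions; averages of two independent experiments run in duplicate.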
In assay [2] the target is Ribosomal protein S6 kinase alpha-1 (Homo sapiens) (UniProt Q15418). Description: Inhibition of RPS6KA1 at 5 to 10 uM.
Assay [3] has as its target Hepatocyte growth factor receptor (Homo sapiens) (UniProt P08581). Description: Inhibition of MET at 5 to 10 uM.
Assay [4] concerns Serine/threonine-protein kinase B-raf (Homo sapiens), P15056 [V600E]. Description: Inhibition of BRAF V600E mutant at 5 to 10 uM.
Assay [5] is described as follows: Inhibition of PDGFR at 5 to 10 uM.
For assay [6], the target named is PI3-kinase p110-delta/p85-alpha (Homo sapiens, UniProt O00329). Description: Inhibition of human PI3K p110delta/p85alpha. It counts as protein-complex assay. Conditions: read-out: Ki(app).
The target of assay [7] is Fibroblast growth factor receptor 1 (Homo sapiens) (UniProt P11362). Description: Inhibition of FGF-R1 at 5 to 10 uM.
In assay [8] the target is Insulin receptor (Homo sapiens) (UniProt P06213). Description: Inhibition of INS-R at 5 to 10 uM.
For assay [9], the target named is Dual specificity tyrosine-phosphorylation-regulated kinase 1A (Homo sapiens) (UniProt Q13627). Description: Inhibition of DYRK1A at 5 to 10 uM.
The target of assay [10] is Receptor-type tyrosine-protein kinase FLT3 (Homo sapiens) (UniProt P36888). Description: Inhibition of FLT3 at 5 to 10 uM.
For assay [11], the target named is Serine/threonine-protein kinase pim-2 (Homo sapiens) (UniProt Q9P1W9). Description: Inhibition of PIM2 at 5 to 10 uM.
Assay [12] concerns the target Tyrosine-protein kinase JAK2 (Homo sapiens) (UniProt O60674). Description: Inhibition of JAK2 at 5 to 10 uM.
In assay [13] the target is Serine/threonine-protein kinase PAK 1 (Homo sapiens) (UniProt Q13153). Description: Inhibition of PAK1 at 5 to 10 uM.
The target in assay [14] is Focal adhesion kinase 1 (Homo sapiens) (UniProt Q05397). Description: Inhibition of FAK at 5 to 10 uM.
Assay [15] deals with Insulin-like growth factor 1 receptor (Homo sapiens) (UniProt P08069). Description: Inhibition of IGF1-R at 5 to 10 uM.
The target of assay [16] is Phosphatidylinositol 4,5-bisphosphate 3-kinase catalytic subunit gamma isoform (Homo sapiens, UniProt P48736). Description: Inhibition of human PI3K p110gamma. Conditions: read-out: Ki(app).
In assay [17] the target is Epidermal growth factor receptor (Homo sapiens) (UniProt P00533). Description: Inhibition of EGF-R at 5 to 10 uM.
For assay [18], the target named is T1, Inhibitor of nuclear factor kappa-B kinase subunit beta (Homo sapiens) (UniProt O14920).
T1 sequence (whole entry): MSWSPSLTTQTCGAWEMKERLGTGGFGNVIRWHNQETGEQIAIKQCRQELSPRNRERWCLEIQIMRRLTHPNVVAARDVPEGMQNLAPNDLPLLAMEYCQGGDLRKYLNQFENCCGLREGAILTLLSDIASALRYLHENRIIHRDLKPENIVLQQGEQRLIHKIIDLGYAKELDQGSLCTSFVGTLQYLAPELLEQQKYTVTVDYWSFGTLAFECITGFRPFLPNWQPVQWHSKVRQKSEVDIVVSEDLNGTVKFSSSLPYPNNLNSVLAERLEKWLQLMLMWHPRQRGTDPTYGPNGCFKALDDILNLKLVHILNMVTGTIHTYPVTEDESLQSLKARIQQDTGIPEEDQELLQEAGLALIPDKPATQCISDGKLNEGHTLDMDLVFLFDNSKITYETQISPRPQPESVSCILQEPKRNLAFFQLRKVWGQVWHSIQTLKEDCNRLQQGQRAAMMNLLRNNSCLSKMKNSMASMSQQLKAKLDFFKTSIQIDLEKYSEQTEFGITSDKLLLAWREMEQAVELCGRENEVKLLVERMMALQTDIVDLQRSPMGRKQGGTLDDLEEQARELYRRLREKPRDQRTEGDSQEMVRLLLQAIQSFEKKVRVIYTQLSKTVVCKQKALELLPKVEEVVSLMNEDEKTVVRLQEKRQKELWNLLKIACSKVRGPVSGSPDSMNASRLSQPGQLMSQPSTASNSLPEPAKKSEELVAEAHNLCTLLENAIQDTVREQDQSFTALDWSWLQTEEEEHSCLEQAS
Description: Inhibition of IKK-beta at 5 to 10 uM.

Assay [19] addresses T2, Serine/threonine-protein kinase 4 (Homo sapiens) (UniProt Q13043).
T2 sequence (whole entry): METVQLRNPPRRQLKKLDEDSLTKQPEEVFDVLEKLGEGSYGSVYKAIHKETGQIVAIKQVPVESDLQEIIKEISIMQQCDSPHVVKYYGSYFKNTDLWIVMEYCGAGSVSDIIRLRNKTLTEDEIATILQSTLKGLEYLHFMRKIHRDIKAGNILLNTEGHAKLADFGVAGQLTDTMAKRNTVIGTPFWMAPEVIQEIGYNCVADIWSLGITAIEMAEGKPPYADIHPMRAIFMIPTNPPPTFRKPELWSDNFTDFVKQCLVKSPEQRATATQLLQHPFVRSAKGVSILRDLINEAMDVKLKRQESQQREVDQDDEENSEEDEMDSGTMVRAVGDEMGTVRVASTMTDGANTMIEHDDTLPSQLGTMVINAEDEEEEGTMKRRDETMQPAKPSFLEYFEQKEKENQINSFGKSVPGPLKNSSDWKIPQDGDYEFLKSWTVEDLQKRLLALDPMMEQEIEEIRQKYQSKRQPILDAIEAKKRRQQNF
Description: Inhibition of MST1 at 5 to 10 uM.

Assay [20] addresses Mast/stem cell growth factor receptor Kit (Homo sapiens) (UniProt P10721). Description: Inhibition of KIT at 5 to 10 uM.

The structures appear in SMILES notation.

Mast/stem cell growth factor receptor Kit (Homo sapiens), sequence (P10721 whole entry): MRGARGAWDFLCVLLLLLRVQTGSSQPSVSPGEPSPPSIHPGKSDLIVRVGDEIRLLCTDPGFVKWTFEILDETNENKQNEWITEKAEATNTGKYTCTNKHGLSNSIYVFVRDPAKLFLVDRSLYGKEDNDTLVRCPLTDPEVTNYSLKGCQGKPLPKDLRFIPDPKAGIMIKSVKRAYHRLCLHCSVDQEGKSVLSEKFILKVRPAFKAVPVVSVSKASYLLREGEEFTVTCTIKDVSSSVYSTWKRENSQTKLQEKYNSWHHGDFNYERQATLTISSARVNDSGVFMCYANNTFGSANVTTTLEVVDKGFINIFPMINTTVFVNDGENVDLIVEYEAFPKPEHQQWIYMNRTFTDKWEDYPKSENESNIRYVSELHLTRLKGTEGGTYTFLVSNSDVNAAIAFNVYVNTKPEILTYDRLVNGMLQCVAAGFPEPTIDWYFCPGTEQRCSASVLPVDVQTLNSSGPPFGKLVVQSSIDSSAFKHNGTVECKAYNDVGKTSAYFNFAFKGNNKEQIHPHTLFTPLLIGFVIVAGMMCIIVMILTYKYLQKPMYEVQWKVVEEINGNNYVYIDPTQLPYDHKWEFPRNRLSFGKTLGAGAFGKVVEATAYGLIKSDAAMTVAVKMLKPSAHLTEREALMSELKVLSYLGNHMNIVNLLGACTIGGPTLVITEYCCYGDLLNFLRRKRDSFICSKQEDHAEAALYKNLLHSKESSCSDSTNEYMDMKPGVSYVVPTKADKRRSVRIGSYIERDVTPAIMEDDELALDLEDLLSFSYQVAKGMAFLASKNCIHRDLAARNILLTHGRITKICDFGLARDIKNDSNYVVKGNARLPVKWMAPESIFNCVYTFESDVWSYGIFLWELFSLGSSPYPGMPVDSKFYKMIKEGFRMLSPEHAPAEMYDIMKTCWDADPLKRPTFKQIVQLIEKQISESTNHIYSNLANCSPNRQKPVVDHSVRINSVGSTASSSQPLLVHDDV
PI3-kinase p110-delta/p85-alpha, sequence (P27986 whole entry): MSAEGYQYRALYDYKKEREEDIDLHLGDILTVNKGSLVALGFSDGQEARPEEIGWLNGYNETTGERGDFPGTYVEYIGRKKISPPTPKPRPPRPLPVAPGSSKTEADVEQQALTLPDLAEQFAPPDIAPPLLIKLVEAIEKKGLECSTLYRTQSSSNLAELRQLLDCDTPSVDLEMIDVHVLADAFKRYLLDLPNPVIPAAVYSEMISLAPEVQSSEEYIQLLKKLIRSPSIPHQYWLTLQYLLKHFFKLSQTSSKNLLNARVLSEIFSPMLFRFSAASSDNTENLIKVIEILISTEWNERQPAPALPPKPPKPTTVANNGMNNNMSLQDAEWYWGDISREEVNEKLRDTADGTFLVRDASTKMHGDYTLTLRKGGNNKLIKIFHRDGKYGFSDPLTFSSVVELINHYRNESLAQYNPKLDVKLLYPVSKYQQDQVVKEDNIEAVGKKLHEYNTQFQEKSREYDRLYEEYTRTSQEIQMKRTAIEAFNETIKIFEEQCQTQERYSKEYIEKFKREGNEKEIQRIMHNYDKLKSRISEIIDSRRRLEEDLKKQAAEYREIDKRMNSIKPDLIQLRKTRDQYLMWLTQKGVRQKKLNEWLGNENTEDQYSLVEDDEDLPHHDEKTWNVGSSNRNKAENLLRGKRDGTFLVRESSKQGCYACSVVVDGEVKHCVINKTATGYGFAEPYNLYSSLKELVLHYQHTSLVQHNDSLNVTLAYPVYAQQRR
PI3-kinase p110-delta/p85-alpha, sequence (O00329 whole entry): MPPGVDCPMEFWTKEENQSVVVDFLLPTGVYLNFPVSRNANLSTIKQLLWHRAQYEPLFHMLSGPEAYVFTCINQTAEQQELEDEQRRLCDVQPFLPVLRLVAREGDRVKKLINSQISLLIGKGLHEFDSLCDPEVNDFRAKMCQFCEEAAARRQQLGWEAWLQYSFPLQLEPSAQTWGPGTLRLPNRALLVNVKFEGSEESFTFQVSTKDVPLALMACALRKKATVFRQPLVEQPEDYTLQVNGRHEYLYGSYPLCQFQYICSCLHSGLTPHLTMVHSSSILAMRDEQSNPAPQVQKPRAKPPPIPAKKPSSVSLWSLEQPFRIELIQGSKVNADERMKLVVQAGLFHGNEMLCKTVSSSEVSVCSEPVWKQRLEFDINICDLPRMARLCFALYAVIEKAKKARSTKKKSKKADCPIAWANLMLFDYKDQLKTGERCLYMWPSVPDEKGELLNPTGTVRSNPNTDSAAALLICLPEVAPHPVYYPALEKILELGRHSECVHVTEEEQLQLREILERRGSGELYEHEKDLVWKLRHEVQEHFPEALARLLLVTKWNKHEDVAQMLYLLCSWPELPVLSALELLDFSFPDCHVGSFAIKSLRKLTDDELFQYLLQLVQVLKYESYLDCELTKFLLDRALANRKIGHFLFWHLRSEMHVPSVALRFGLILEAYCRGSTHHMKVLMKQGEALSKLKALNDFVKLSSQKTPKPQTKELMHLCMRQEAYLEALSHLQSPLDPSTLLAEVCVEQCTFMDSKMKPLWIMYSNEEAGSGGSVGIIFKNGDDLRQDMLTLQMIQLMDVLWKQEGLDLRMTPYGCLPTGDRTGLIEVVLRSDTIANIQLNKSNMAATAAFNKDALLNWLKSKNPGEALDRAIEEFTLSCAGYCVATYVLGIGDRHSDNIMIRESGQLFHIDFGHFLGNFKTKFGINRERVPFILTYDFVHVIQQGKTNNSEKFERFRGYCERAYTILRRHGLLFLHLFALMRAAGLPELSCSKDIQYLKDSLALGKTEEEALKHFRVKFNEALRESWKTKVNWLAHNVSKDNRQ
Insulin-like growth factor 1 receptor (Homo sapiens), sequence (P08069 31-736 limits assumed): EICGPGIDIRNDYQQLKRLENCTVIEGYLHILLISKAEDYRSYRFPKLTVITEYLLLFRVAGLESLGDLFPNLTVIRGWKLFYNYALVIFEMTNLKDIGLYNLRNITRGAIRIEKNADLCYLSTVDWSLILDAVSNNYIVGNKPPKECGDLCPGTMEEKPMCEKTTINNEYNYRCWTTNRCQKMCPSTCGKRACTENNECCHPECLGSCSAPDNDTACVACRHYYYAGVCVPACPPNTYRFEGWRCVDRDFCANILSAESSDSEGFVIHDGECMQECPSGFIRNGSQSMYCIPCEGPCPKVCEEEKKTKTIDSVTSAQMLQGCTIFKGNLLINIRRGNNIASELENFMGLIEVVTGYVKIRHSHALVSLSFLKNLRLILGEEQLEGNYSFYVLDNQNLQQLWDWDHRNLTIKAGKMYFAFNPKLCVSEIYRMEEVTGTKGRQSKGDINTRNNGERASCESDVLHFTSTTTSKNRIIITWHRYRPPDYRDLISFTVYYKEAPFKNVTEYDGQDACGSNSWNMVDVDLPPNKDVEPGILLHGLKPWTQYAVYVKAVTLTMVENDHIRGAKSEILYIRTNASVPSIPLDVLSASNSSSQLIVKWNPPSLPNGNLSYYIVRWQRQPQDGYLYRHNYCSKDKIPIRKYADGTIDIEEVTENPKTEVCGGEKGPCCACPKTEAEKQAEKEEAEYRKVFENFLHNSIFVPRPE
Insulin-like growth factor 1 receptor (Homo sapiens), sequence (P08069 741-1367 limits assumed): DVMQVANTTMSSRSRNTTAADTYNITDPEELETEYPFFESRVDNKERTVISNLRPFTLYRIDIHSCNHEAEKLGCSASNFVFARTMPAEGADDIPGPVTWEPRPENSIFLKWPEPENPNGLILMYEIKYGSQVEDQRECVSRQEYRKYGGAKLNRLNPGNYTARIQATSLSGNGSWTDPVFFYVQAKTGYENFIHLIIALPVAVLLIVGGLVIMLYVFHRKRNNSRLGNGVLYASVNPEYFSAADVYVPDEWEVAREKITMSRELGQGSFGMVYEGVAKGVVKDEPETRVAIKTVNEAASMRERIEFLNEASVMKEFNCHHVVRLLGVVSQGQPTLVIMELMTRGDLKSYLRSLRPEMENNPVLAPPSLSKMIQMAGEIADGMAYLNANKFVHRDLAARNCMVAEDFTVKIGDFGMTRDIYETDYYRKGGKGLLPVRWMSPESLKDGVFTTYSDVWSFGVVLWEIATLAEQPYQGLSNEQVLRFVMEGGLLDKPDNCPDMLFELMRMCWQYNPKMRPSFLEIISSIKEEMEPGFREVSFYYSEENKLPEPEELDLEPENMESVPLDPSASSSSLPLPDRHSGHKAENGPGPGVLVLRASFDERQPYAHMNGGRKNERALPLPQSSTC
Fibroblast growth factor receptor 1 (Homo sapiens), sequence (P11362 22-822 limits assumed): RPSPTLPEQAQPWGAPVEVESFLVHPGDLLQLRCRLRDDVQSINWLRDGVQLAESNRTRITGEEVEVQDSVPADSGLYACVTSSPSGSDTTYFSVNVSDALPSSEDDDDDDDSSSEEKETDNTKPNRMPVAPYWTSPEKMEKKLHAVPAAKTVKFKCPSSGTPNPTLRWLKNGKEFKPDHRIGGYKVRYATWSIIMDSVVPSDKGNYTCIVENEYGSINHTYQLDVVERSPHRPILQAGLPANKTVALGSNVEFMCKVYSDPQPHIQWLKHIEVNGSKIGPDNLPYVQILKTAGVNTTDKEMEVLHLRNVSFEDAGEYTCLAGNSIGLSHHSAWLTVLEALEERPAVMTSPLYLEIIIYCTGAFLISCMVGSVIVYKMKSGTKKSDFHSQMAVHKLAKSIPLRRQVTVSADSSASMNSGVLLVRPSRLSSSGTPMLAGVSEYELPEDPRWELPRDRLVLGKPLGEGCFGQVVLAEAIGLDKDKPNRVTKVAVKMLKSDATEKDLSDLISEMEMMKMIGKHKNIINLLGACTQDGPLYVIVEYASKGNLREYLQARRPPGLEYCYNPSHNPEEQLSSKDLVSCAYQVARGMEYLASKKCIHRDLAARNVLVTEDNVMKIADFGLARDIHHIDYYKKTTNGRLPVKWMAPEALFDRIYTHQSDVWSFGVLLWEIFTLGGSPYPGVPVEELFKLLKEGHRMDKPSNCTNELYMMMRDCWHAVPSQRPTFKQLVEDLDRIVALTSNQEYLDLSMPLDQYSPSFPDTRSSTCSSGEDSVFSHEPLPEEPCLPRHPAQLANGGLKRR

Regarding `CS(=O)(=O)N1CCN(Cc2cn3c(C#N)c(-c4cccc5[nH]ncc45)nc(N4CCOCC4)c3n2)CC1`, in [1], the IC50 – broadly, the concentration needed to halve the response being measured – is more than 10000 nM. Besides, the inhibition (in general, the relative decrease from the control value, in per cent) in [2] is less than 50%; in assay [3], less than 50%; in assay [4] it was less than 50%; in [5], less than 50%; in [7], less than 50%; in [8] it was 50%. Also, the inhibition in assay [9] is less than 50%; in assay [10] it was less than 50%; in [11], less than 50%; in assay [12], less than 50%; in assay [13], less than 50%; in assay [14], 50%. Also, the inhibition in [15], in assay [17], in [18], in assay [19] and in assay [20] was less than 50% each time. Moreover, the Ki in assay [6] is 43 nM; in assay [16], more than 500 nM.
